Reference: ChEMBL document CHEMBL4627371, “Discovery of novel heat shock protein (Hsp90) inhibitors based on luminespib with potent antitumor activity” (Bioorg Med Chem Lett, 2020)

What was measured:
Heat shock protein HSP90 [1] = target: T1, Heat shock protein HSP90 (Homo sapiens, UniProt P07900+P08238); experiment: Inhibition of HSP90 ATPase activity (unknown origin); type: protein assay
HCT-116 = experiment: Cytotoxicity against human HCT116 cells assessed as cell growth inhibition; type: functional, cell-based
A2780 [2] = experiment: Antitumor activity against human A2780 cells xenografted in BALB/c nu/nu mouse assessed as tumor growth inhibition at 50 mg/kg, iv administered 3 times a week for 2 weeks starting from 5 to 6 days post tumor inoculation relative to control; type: functional; conditions: read-out: TGI
Procedure, shortened: (§1)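 Human A2780 ovarian adenocarcinoma cells were cultured and implanted into BALB/c-nu/nude mice, n = 6 per group. Tumor size and volume were measured 5 or 6 days later. Compounds were suspended in 1% carboxymethyl cellulose and given intravenously. Deaths and body weight were monitored. Tumor growth inhibition = [1 − (mean treated tumor volume)/(mean control tumor volume)] × 100%.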

A2780 [3] = experiment: Cytotoxicity against human A2780 cells assessed as cell growth inhibition; type: functional, cell-based
Heat shock protein HSP90 [4] = target: T1, Heat shock protein HSP90; experiment: Inhibition of HSP90 (unknown origin) assessed as HER2 degradation by cell-based assay
[5] = Toxicity in BALB/c nu/nu mouse xenografted with human A2780 cells assessed as mouse death at 50 mg/kg, iv administered 3 times a week for 2 weeks starting from 5 to 6 days post tumor inoculation; type: organism-based; conditions: in vivo; procedure, shortened: as §1
[6] = Toxicity in BALB/c nu/nu mouse xenografted with human A2780 cells assessed as effect on body weight at 50 mg/kg, iv administered 3 times a week for 2 weeks starting from 5 to 6 days post tumor inoculation; type: organism-based; conditions: in vivo; procedure, shortened: as §1
NCI-H1975 = experiment: Antitumor activity against human NCI-H1975 cells xenografted in BALB/c athymic nu/nu mouse assessed as tumor growth inhibition at 200 mg/kg, iv administered once a week for 3 weeks relative to control; type: functional; conditions: 504 h, read-out: TGI
Procedure, shortened: (§2)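 Athymic BALB/c-nu/nude mice bearing NCI-H1975 human lung carcinoma xenografts, n = 6 per group. Compounds were given i.v. at 200 mg/kg once weekly for three weeks. Deaths and body weight loss were recorded. Tumor growth inhibition was calculated from mean treated versus mean control tumor volumes.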

[7] = Toxicity in BALB/c nu/nu mouse xenografted with human A2780 cells assessed as effect on body weight at 50 mg/kg, iv administered 3 times a week for 3 weeks starting from 5 to 6 days post tumor inoculation; type: organism-based; conditions: in vivo; procedure, shortened: as §1
[8] = Toxicity in BALB/c athymic nu/nu mouse xenografted with human NCI-H1975 cells assessed as mouse death at 200 mg/kg, iv administered once a week for 3 weeks; type: organism-based; conditions: in vivo, 504 h; procedure, shortened: as §2
[9] = Toxicity in BALB/c nu/nu mouse xenografted with human A2780 cells assessed as mouse death at 50 mg/kg, iv administered 3 times a week for 3 weeks starting from 5 to 6 days post tumor inoculation; type: organism-based; conditions: in vivo; procedure, shortened: as §1
A2780 [10] = experiment: Antitumor activity against human A2780 cells xenografted in BALB/c nu/nu mouse assessed as tumor growth inhibition at 50 mg/kg, iv administered 3 times a week for 3 weeks starting from 5 to 6 days post tumor inoculation relative to control; type: functional; conditions: read-out: TGI; procedure, shortened: as §1
[11] = Toxicity in BALB/c athymic nu/nu mouse xenografted with human NCI-H1975 cells assessed as effect on body weight at 200 mg/kg, iv administered once a week for 3 weeks; type: organism-based; conditions: in vivo, 504 h; procedure, shortened: as §2

Compound | IC50 (Heat shock protein HSP90 [1]) [nM] | IC50 (HCT-116) [nM] | IC50 (A2780 [3]) [nM] | IC50 (Heat shock protein HSP90 [4]) [nM] | also measured
CCNC(=O)c1noc(-c2cc(C(C)C)c(O)cc2O)c1-c1cc[nH]n1 | 524 | 36 | 33 | 45 | inhibition in vivo at 50 mg/kg (A2780 [2]): 46.4%; Activity [5]: Non-Toxic; Activity [6]: Non-Toxic
CCNC(=O)c1noc(-c2cc(C(C)C)c(O)cc2O)c1-c1cc(CO)no1 | 279 | 13 | 5 | 42 | inhibition in vivo at 200 mg/kg (NCI-H1975): 50.9%; Activity [7]: Non-Toxic; Activity [8]: Non-Toxic; Activity [9]: Non-Toxic; inhibition in vivo at 50 mg/kg (A2780 [10]): 47%; Activity [11]: Non-Toxic
CCNC(=O)c1noc(-c2cc(C(C)C)c(O)cc2O)c1-c1cc(CNC)no1 | 436 | 164 | – | – | –
CCNC(=O)c1noc(-c2cc(C(C)C)c(O)cc2O)c1-c1cc(CNC(C)C)no1 | 521 | 109 | 38 | 18 | –
CCNC(=O)c1noc(-c2cc(C(C)C)c(O)cc2O)c1-c1cc(C(=O)N2CCSCC2)no1 | 566 | – | 207 | – | –
CCNCc1cc(-c2c(C(=O)NCC)noc2-c2cc(C(C)C)c(O)cc2O)on1 | 475 | 45 | 45 | 23 | inhibition in vivo at 50 mg/kg (A2780 [2]): 40.3%; Activity [5]: Non-Toxic; Activity [6]: Non-Toxic
CCNC(=O)c1noc(-c2cc(C(C)C)c(O)cc2O)c1-c1ccn(C)n1 | 522 | 16 | 12 | 16 | –
CCNC(=O)c1noc(-c2cc(C(C)C)c(O)cc2O)c1-c1cnn(C)c1 | 482 | 41 | 20 | 19 | –
CCNC(=O)c1noc(-c2cc(C(C)C)c(O)cc2O)c1-c1ccn(CC)n1 | 553 | 25 | 13 | 12 | –
CCNC(=O)c1noc(-c2cc(C(C)C)c(O)cc2O)c1-c1cc(C(=O)N2CCOCC2)no1 | 583 | 60 | 85 | 52 | –
CCNC(=O)c1noc(-c2cc(C(C)C)c(O)cc2O)c1-c1cc(CNC(=O)CC)no1 | 382 | 78 | – | 50 | –
CCNC(=O)c1noc(-c2cc(C(C)C)c(O)cc2O)c1-c1cc(COCC(N)=O)no1 | 452 | 97 | – | 50 | –
CCNC(=O)c1noc(-c2cc(C(C)C)c(O)cc2O)c1-c1cc(COCC(=O)O)no1 | 1280 | – | – | – | –
CCNC(=O)c1noc(-c2cc(C(C)C)c(O)cc2O)c1-c1cc(C(=O)O)no1 | 1870 | – | 20000 | – | –
CCNC(=O)c1cc(-c2c(C(=O)NCC)noc2-c2cc(C(C)C)c(O)cc2O)on1 | 284 | 14 | 43 | 28 | inhibition in vivo at 200 mg/kg (NCI-H1975): 44%; Activity [7]: Non-Toxic; Activity [8]: Non-Toxic; Activity [9]: Non-Toxic; inhibition in vivo at 50 mg/kg (A2780 [10]): 52%; Activity [11]: Non-Toxic
CCNC(=O)c1noc(-c2cc(C(C)C)c(O)cc2O)c1-c1cc(C(=O)OCC)no1 | 447 | – | 9000 | – | –
CCCn1ccc(-c2c(C(=O)NCC)noc2-c2cc(C(C)C)c(O)cc2O)n1 | 584 | 49 | 27 | 24 | –
CCNC(=O)c1noc(-c2cc(C(C)C)c(O)cc2O)c1-c1cc(CN2CCSCC2)no1 | 440 | 67 | 64 | 38 | –
C=CCNCc1cc(-c2c(C(=O)NCC)noc2-c2cc(C(C)C)c(O)cc2O)on1 | 435 | – | – | 67 | –
CCNC(=O)c1noc(-c2cc(C(C)C)c(O)cc2O)c1-c1cc(CN(CC)CC)no1 | 468 | 38 | 78 | 52 | inhibition in vivo at 50 mg/kg (A2780 [2]): 12.8%; Activity [5]: Non-Toxic; Activity [6]: Non-Toxic
